Test results taken from ChEMBL document CHEMBL2385064, “Selective CB2 agonists with anti-pruritic activity: discovery of potent and orally available bicyclic 2-pyridones” (Bioorg Med Chem, 2013).
Active and inactive are the calls of the source. The rule behind the calls is not given here.

Legend:
Cannabinoid receptor 2 [1] = target: T1, Cannabinoid receptor 2 (Homo sapiens, UniProt P34972); assay: Displacement of [3H]-CP-55,940 from human CB2 receptor expressed in CHO cell membranes
In short: (§1)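 Competition binding against [3H]-CP-55,940 on membranes from CHO cells stably expressing recombinant human CB1 or CB2. Between-day coefficient of variation is 0.24 for CB1 and 0.53 for CB2.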

Cannabinoid receptor 1 = Cannabinoid receptor 1 (Homo sapiens, UniProt P21554); assay: Displacement of [3H]-CP-55,940 from human CB1 receptor expressed in CHO cell membranes; in short: as §1
Chain of Cannabinoid receptor 1 (P21554 whole entry): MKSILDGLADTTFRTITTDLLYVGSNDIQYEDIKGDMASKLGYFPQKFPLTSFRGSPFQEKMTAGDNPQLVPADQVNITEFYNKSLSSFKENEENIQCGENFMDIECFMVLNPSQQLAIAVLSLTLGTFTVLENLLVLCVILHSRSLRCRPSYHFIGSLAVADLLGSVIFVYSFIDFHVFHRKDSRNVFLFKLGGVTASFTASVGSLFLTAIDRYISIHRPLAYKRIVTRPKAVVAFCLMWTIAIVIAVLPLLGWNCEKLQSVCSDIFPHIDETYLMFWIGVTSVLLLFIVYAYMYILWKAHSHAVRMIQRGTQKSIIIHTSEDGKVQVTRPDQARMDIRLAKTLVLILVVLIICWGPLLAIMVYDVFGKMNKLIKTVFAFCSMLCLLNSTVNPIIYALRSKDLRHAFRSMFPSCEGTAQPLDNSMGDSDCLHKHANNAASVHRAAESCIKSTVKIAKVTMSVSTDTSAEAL

Homo sapiens = species on record: Homo sapiens; assay: Selectivity ratio of Ki for human CB1 receptor to Ki for human CB2 receptor
[2] = Total plasma clearance in mouse at 1 mg/kg, iv; type: ADME, organism-based; parameters: dose 1 mg/kg, route intravenous
Cannabinoid receptor 2 [3] = target: T1, Cannabinoid receptor 2; assay: Agonist activity at human CB2 receptor expressed in CHO cells assessed as inhibition of forskolin-induced cAMP production; type: functional, cell-based
In short: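 Functional readout is inhibition of forskolin-evoked cAMP accumulation in CHO cells expressing human CB2. IC50 determined from more than four duplicate assay points. Between-day coefficient of variation is 0.63.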

[4] = Volume of distribution at steady state in mouse at 1 mg/kg, iv; type: ADME, organism-based; parameters: dose 1 mg/kg, route intravenous; conditions: in vivo, read-out: Vdss
Cannabinoid receptor 2 [5] = target: T1, Cannabinoid receptor 2; assay: Agonist activity at human CB2 receptor expressed in CHO cells assessed as inhibition of forskolin-induced cAMP production at 0.02 uM relative to control; type: functional, cell-based
In short: (§2)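 Forskolin-induced cAMP production measured in human CB2-expressing CHO cells. Emax is the maximum inhibition rate of cAMP production at the indicated concentration.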

[6] = Half life in mouse at 1 mg/kg, iv; type: ADME, organism-based; parameters: dose 1 mg/kg, route intravenous; conditions: in vivo
[7] = target: Cannabinoid receptor 2 (Mus musculus) (UniProt P47936); assay: Displacement of [3H]-CP-55,940 from mouse spleen CB2 receptor expressed in CHO cell membranes
Chain of Cannabinoid receptor 2 (Mus musculus) (P47936 whole entry): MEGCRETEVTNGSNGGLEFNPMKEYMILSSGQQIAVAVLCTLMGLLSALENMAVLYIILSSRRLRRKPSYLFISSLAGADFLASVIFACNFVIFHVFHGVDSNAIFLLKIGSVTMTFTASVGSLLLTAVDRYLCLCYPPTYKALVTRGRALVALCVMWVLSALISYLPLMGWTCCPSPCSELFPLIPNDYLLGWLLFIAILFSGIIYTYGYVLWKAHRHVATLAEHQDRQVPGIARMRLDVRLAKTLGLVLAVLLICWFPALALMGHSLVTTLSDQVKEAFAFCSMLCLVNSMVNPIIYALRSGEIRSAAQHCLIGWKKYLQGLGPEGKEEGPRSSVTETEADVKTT

Cannabinoid receptor 2 [8] = target: T1, Cannabinoid receptor 2; assay: Agonist activity at human CB2 receptor expressed in CHO cells assessed as inhibition of forskolin-induced cAMP production at 0.2 uM relative to control; type: functional, cell-based; in short: as §2
Cannabinoid receptor 2 [9] = target: T1, Cannabinoid receptor 2; assay: Agonist activity at human CB2 receptor expressed in CHO cells assessed as inhibition of forskolin-induced cAMP production at 2 uM relative to control; type: functional, cell-based; in short: as §2
Mus musculus [10] = assay: Toxicity in po dosed ICR mouse assessed as decrease in locomotor activity at 100 mg/kg, po; type: organism-based; parameters: dose 100 mg/kg, route oral; conditions: in vivo
Mus musculus [11] = assay: AUC in mouse at 30 mg/kg, po; type: ADME, organism-based, Plasma; parameters: dose 30 mg/kg, route oral; conditions: in vivo
[12] = Half life in mouse at 2 mg/kg, iv; type: ADME, organism-based; parameters: dose 2 mg/kg, route intravenous; conditions: in vivo
[13] = Volume of distribution at steady state in mouse at 2 mg/kg, iv; type: ADME, organism-based; parameters: dose 2 mg/kg, route intravenous; conditions: in vivo, read-out: Vdss
Mus musculus [14] = assay: Oral bioavailability in mouse at 30 mg/kg; type: ADME, organism-based; conditions: in vivo
[15] = Cmax in mouse at 30 mg/kg, po; type: ADME, organism-based; parameters: dose 30 mg/kg, route oral; conditions: in vivo
Mus musculus [16] = assay: Antipruritic activity in ICR mouse assessed as inhibition of compound 48/80-induced scratching-behavior at 100 mg/kg, po administered once before challenge relative to control; type: functional
In short: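 Female ICR mice had their backs clipped. Compound was given orally once (n = 6) in sesame oil or 0.5% methylcellulose. Scratching bouts at the site by hind paws were counted for 30 min. Result compared with the vehicle group by Dunnett's t-test (p<0.05).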

T1 sequence (P34972 whole entry): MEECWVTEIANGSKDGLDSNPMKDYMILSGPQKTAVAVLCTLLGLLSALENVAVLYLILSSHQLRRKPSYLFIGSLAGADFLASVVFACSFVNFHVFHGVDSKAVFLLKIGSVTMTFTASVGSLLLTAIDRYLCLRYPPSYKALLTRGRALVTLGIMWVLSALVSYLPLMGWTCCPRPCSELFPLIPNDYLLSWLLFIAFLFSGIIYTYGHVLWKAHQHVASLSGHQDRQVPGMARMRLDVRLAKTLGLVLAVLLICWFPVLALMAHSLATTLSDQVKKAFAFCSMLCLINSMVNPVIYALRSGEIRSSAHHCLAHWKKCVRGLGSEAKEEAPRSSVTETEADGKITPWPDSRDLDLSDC

Which Ki (Cannabinoid receptor 2 [1]) does the source give for `CC(C)CCn1c2c(cc(C(=O)NCc3ccccc3)c1=O)CCCCCC2` here?
The Ki was 0.0009 µM.

And the Ki (Cannabinoid receptor 1)?
Its Ki is 0.009 µM.

What about the Ratio Ki (Homo sapiens) of the same compound?
The Ratio Ki was 10.

Which Ki (Cannabinoid receptor 2 [1]) does the source give for `CCCCn1c2c(cc(C(=O)NCc3ccccc3)c1=O)COCC2` here?
Its Ki is 0.204 µM.

Which Ki (Cannabinoid receptor 2 [1]) does the source give for `CCCCn1c2c(cc(C(N)=O)c1=O)CCCCCC2` here?
The Ki was 0.04 µM.

And the Ki (Cannabinoid receptor 1)?
Its Ki is over 5 µM.

What about the Ratio Ki (Homo sapiens) of the same compound?
The Ratio Ki was over 125.

With `CCCCn1c(C)c(C)cc(NC(=O)Nc2ccccc2)c1=O` as the compound, how does the Ki (Cannabinoid receptor 2 [1]) read?
The Ki was over 5 µM.

For `CCCCn1c2c(cc(C(=O)NC3CCCCC3)c1=O)CCCCCC2`, which clearance [2] is on record?
The clearance was 2.1 L/h/kg.

And the IC50 (Cannabinoid receptor 2 [3])?
Its IC50 is under 0.0002 µM.

What about the Vd [4] of the same compound?
Its Vd is 0.89 L/kg.

What about the Emax (Cannabinoid receptor 2 [5]) of the same compound?
Its Emax is 98%.

What about the half-life [6] of the same compound?
Its half-life is 18 min.

What about the Ratio Ki (Homo sapiens) of the same compound?
Its Ratio Ki is 95.

And the Activity [7]?
Its Activity is “Active”.

With `CCCCn1c2c(cc(C(=O)NC3CCN(C)CC3)c1=O)CCCCCC2` as the compound, how does the Ki (Cannabinoid receptor 2 [1]) read?
The Ki was 0.147 µM.

For `CCCCn1c2c(cc(C(=O)NCCc3ccccc3)c1=O)CCCCCC2`, which Emax (Cannabinoid receptor 2 [8]) is on record?
Its Emax is 98%.

And the Ratio Ki (Homo sapiens)?
The Ratio Ki was 568.

With `CCCCn1c2c(cc(C(=O)NC(C)(C)c3ccccc3)c1=O)CCCCCC2` as the compound, how does the IC50 (Cannabinoid receptor 2 [3]) read?
Its IC50 is 0.0002 µM.

What does the source list for `CCCCn1c2c(cc(C(=O)NCc3ccccc3)c1=O)CCCC2`?
Ki (Cannabinoid receptor 2 [1]): 0.017 µM; IC50 (Cannabinoid receptor 2 [3]): 0.017 µM; Emax (Cannabinoid receptor 2 [9]): 76%; Ki (Cannabinoid receptor 1): 0.746 µM; Ratio Ki (Homo sapiens): 44

With `CCCCn1c(C)c(C)cc(NS(=O)(=O)c2ccccc2)c1=O` as the compound, how does the Ki (Cannabinoid receptor 2 [1]) read?
Its Ki is over 5 µM.

For `O=C(NCc1ccccc1)c1cc2c(n(CCCN3CCOCC3)c1=O)CCCCCC2`, which Ki (Cannabinoid receptor 2 [1]) is on record?
The Ki was 0.209 µM.

For `CCCCn1c2c(cc(C(=O)NCc3ccccc3)c1=O)CCC2`, which Ki (Cannabinoid receptor 2 [1]) is on record?
The Ki was 0.016 µM.

And the Emax (Cannabinoid receptor 2 [9])?
The Emax was 83%.

And the Ki (Cannabinoid receptor 1)?
Its Ki is 0.143 µM.

What about the Ratio Ki (Homo sapiens) of the same compound?
Its Ratio Ki is 8.9.

For `CCCCn1c(C)c(C)cc(C(=O)NCc2ccccc2)c1=O`, which Ki (Cannabinoid receptor 2 [1]) is on record?
Its Ki is 0.066 µM.

And the Ki (Cannabinoid receptor 1)?
The Ki was 0.606 µM.

Which results are given for `CCCCn1c(CC)c(C)cc(C(=O)NCc2ccccc2)c1=O`?
Ki (Cannabinoid receptor 2 [1]): 0.02 µM; Ki (Cannabinoid receptor 1): 0.322 µM; Ratio Ki (Homo sapiens): 16

For `CCCCn1c2c(cc(C(=O)NCc3ccccc3)c1=O)CCCCCC2`, which Activity (Mus musculus [10]) is on record?
Its Activity is “Non-toxic”.

What about the AUC (Mus musculus [11]) of the same compound?
The AUC was 0.39 µg·h/mL.

What about the half-life [12] of the same compound?
The half-life was 16.8 min.

And the Vd [13]?
The Vd was 2.29 L/kg.

And the F (Mus musculus [14])?
The F was 25%.

And the Emax (Cannabinoid receptor 2 [8])?
The Emax was 100%.

What about the Cmax [15] of the same compound?
Its Cmax is 0.168 µg/mL.

What about the inhibition in vivo at 100 mg/kg (Mus musculus [16]) of the same compound?
Its inhibition in vivo at 100 mg/kg is 81%.

And the Ratio Ki (Homo sapiens)?
The Ratio Ki was 593.

What about the Activity [7] of the same compound?
Its Activity is “Active”.

Which Ki (Cannabinoid receptor 2 [1]) does the source give for `CCCCn1c2c(cc(C(=O)NC(C)C)c1=O)CCCCCC2` here?
Its Ki is 0.004 µM.

What about the IC50 (Cannabinoid receptor 2 [3]) of the same compound?
The IC50 was 0.0025 µM.

What about the Emax (Cannabinoid receptor 2 [9]) of the same compound?
The Emax was 92%.

And the Ki (Cannabinoid receptor 1)?
Its Ki is 0.591 µM.

What about the Ratio Ki (Homo sapiens) of the same compound?
The Ratio Ki was 148.
